Source: PubChem BioAssay (Broad Institute)
Only some compounds are listed: those with a hit (about 3.4% of all), similar ones and a draw of the others.
SIRT5 inh = SIRT5 desuccinylase inhibitors, primary screen, biochemical, fluorescence imaging, single point, set 5. Purified SirT5, succinyl-peptide AMC, trypsin-coupled fluorescence. inhibition, % at 15 µM. hit rate 1.1% among 330,000; in the data active = inhibition above about 15%
S100A4 MyoIIA = inhibitors of S100A4-myosin IIA peptide binding, primary screen, biochemical, fluorescence polarization, TAMRA-MyoIIA peptide | Protein S100-A4 (Homo sapiens), P26447 | inhibition, % at 10.7 µM | hit rate 0.14% among 360,000 | AID 652163, 2013;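 active = mean inhibition of at least 70% across replicates, with every replicate also reaching that level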
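assay system = human S100A4 monomer with TAMRA-labelled myosin IIA peptide | also added = labelled myosin peptide probe, 5 nM | incubation = 5 min between mix addition and reading | control set = DMSO and TFP controls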
E-selectin induc = E-selectin induction in HUVECs, primary screen, imaging, HUVEC, immunofluorescence imaging, single point. hit rate 0.37% among 260,000. normalized: neutral wells 0, TNF-alpha wells 100. AID 686992, 2013. activation, % at 7.58 µM;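 active = mean E-selectin-positive cell signal at least 10% of the positive control, reached in at least 60% of replicates, without over 20% cell loss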
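Assay system: HUVEC primary endothelial cells. Input: 3,000 HUVEC seeded per well. Doses: one compound dose added by pin transfer. Read-out basis: % PE-positive cells. Benchmarks: TNF-alpha high, DMSO low. Detection: immunofluorescence imaging. Buffer or medium: EGM-2, gelatin.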
rRNA inh HTS = reduced GFP signal of wild-type E. coli, primary screen, bacterial rRNA inhibitor project, GFP/RFP fluorescence, OD600, single point | E. coli WT GFP vs humanized-ribosome RFP mutants, 24 h; hits give low values; DMSO median 0, no signal -100 | GFP signal change (wild-type ribosome), % (no concentration beside the values) | hit rate 1.6% among 350,000;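 active = significant combined selectivity score with lowered wild-type GFP, culture density cut under 30%, mutant RFP and density less affected; inactive = any of these conditions unmet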
ERAP1 HTS inh = human ERAP1 aminopeptidase inhibitors, primary screen, biochemical, single point, plate reader. inhibition, % at 10.7 µM. hit rate 0.15% among 340,000. Endoplasmic reticulum aminopeptidase 1 (Homo sapiens), Q9NZ08. recombinant ERAP1, Leu-AMC fluorescence, 60 min;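 active = mean replicate inhibition of at least 30%, or all replicates individually reaching that 30% level; inactive = mean below 30% and not every replicate reaching it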;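 also: 0% = neutral control wells and 100% = L-leucinethiol positive control wells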
AF4-AF9 inh = inhibitors of AF4 peptide binding to AF9, primary screen, biochemical, AlphaScreen, biotin-AF4 peptide, FLAG-AF9, single point; Protein AF-9 (Homo sapiens), P42568; inhibition, % at 10 µM; hit rate 0.47% among 350,000; AID 651704, 2012;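 active = every replicate reaching a set inhibition limit, whatever the replicate mean, cut at about 25% in these data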;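 also: 0% = plate neutral control median and 100% = total signal loss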
Target sequence (P42568 whole entry, looked up): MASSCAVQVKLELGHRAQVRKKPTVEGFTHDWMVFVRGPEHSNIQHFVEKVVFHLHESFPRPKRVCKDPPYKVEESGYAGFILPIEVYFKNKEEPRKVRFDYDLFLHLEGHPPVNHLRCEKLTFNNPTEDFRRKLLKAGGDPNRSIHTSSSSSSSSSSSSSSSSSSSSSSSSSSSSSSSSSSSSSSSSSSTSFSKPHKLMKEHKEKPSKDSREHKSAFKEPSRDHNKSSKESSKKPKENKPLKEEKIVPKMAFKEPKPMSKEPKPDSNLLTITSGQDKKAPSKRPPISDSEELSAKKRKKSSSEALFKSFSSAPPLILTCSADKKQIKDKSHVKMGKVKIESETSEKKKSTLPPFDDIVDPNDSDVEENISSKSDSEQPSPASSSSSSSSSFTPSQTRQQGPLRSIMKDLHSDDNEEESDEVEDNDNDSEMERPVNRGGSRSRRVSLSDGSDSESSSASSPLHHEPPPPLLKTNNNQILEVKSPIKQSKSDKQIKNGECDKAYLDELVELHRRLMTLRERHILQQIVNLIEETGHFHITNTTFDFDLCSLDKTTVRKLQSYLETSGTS
The depositor's hits bear a star; ? = inconclusive; nt = no result given; ! = not active in a repeat.

SMILES	SIRT5 inh	S100A4 MyoIIA	E-selectin induc	rRNA inh HTS	ERAP1 HTS inh	AF4-AF9 inh
O=C(Nc1cccnc1Cl)c1ccc(=O)oc1	44*	-35	nt	17	2	-4
CC1CCN(S(=O)(=O)c2ccc(C(=O)Nc3nnc(C4=COCCO4)o3)cc2)CC1	-1	-6	-1	-23*	7	2
CC1CCCC(NC(=O)COC(=O)CCSc2ccccc2)C1C (centres undefined)	16*	1	1	19	-3	-3
O=C1NC(c2cccc(Cl)c2)Oc2ccccc21 (centres undefined)	0	-1	0	5	-1	-1
O=C(Nc1ccc(-c2ccccc2)cc1)[C@H]1[C@H](CO)[C@H]2Cn3c(cccc3=O)[C@H]2N1CC1CCCC1	6	-2	-1	-4	0	9
CC(=O)Nc1ccc2c(c1)CC(=O)N(C)C[C@H](C)[C@@H](CN(C)C(C)=O)O2	nt	nt	nt	0	nt	nt
C[C@H]1CN([C@@H](C)CO)S(=O)(=O)c2ccc(C3=CCCCC3)cc2O[C@H]1CN(C)S(=O)(=O)c1ccc(F)cc1	27*	7	1	-1	3	1
CCN(CC)C(=O)[C@H]1C[C@H](CC(=O)NCc2cccc(C(F)(F)F)c2)C(=O)N2CCc3c([nH]c4cc(CCC(=O)N(C)C)ccc34)[C@]12C	-6	0	nt	-9	2	-3
CCOC(=O)C1CCN(c2nc(C)cc(C)c2C#N)CC1	10	-6	0	-18	-2	-2
CCCNC(=O)C[C@@H]1CC[C@@H]2[C@H](COC[C@@H](O)CN2C(=O)Nc2c(C)noc2C)O1	-1	4	0	0	-2	-2
O=C(Nc1nnc(-c2cccnc2)o1)c1cccc(Cl)c1	6	2	1	-50	-8	3
COc1ccc(NC(=O)/C=C/c2ccc(Br)o2)cn1	34*	-2	1	5	0	0
CC1Sc2ccc(C(=O)Nc3ccc(S(=O)(=O)N(C)C)cc3)cc2NC1=O (centres undefined)	3	-4	nt	-7	4	-9
C/C=C/c1ccc2c(c1)O[C@H](CN(C)C(=O)NC1CCCC1)[C@H](C)CN([C@H](C)CO)S2(=O)=O	16*!	13	0	-2	0	0
CO[C@H]1CN(C)C(=O)c2cc(NC(=O)NC3CCCCC3)ccc2OC[C@@H](C)N(CC2CCOCC2)C[C@@H]1C	nt	7	0	1	0	-21
COc1ccc(CN(C)C[C@H]2Oc3ccc(NS(=O)(=O)c4ccccc4)cc3CC(=O)N([C@@H](C)CO)C[C@@H]2C)cc1	17*	20	0	-1	-7	1
Cc1ccccc1-c1ccccc1[C@H]1[C@@H](C#N)N(C(=O)c2ccccc2)[C@@H]1CO	26*	11	nt	nt	0	7
Clc1ccc(-c2cn(-c3ccc(Cl)cc3)c3[n+]2CCCCC3)cc1	-7	-12	0	-46*	3	-5
C[C@@H]1CN([C@H](C)CO)S(=O)(=O)c2ccc(C#Cc3ccccc3F)cc2O[C@@H]1CN(C)CC1CC1	-4	-3	0	-1	-3	6
C[C@@H]1CN([C@@H](C)CO)C(=O)c2cccc(NC(=O)c3ccncc3)c2O[C@H]1CN(C)C(=O)Nc1cccc2ccccc12	nt	5	26*	3	4	3
COc1ccc(CNc2ncc(-c3ccc(F)cc3)n2C)cc1OC	-3	1	0	14	nt	8
COc1cccc(/C=N/NC(=S)Nc2cccc(S(=O)(=O)N(C)C)c2)c1	-2	5	nt	-18*	-4	0
COc1ccc(NC(=O)Nc2ccc3c(c2)CC(=O)N([C@H](C)CO)C[C@@H](C)[C@H](CN(C)S(=O)(=O)c2cccs2)O3)cc1	-3	8	0	-1	-1	-4
COc1cc2c(cc1OC)C(C)N(C(=O)c1sc(-c3cnccn3)nc1C)CC2 (centres undefined)	0	0	0	-34*	-2	3
COc1ccc2c3c([nH]c2c1)[C@H](CO)N(C(=O)CN(C)C)CC31CCN(Cc2ccccc2Cl)CC1	7	5	0	2	-5	28*
SMILES	SIRT5 inh	S100A4 MyoIIA	E-selectin induc	rRNA inh HTS	ERAP1 HTS inh	AF4-AF9 inh
COc1ccc(S(=O)(=O)N(C)C[C@@H]2Oc3ccc(NC(=O)C4CCCCC4)cc3C(=O)N([C@@H](C)CO)C[C@H]2C)cc1	5	10	0	-4	2	-5
S=C(NCc1ccco1)Nc1ccc(Oc2ccccc2)cc1	-1	2	0	-43	1	5
S=C(Nc1cc(Cl)cc(Cl)c1)N1CCN(c2ccccn2)CC1	-1	-4	0	-1	-2	-3
COc1ccc(S(=O)(=O)Nc2ccc3c(c2)CC(=O)N([C@H](C)CO)C[C@H](C)[C@@H](CN(C)CC2CCCCC2)O3)cc1	24*	-2	-1	-5	0	9
CN(Cc1ccccc1)C(=O)COc1ccc(N(C)S(=O)(=O)c2ccc(F)cc2)cc1	18*	1	0	-18	nt	1
C[C@@H]1CN([C@H](C)CO)C(=O)c2cccc(NC(=O)c3ccc(-c4nccs4)cc3)c2O[C@H]1CN(C)Cc1ccc(Oc2ccccc2)cc1	3	0	75*	2	-5	-6
CCNC(=O)Nc1ccc2c(c1)C(=O)N(C)[C@@H]1CC[C@@H](CC(=O)NCc3cccc(F)c3)O[C@@H]1CO2	nt	nt	0	-1	nt	nt
O=C(CSc1nc2ccc(Cl)cc2[nH]1)Nc1ccc2c(c1)CCC2	nt	nt	0	nt	nt	nt
C[C@@H]1CCCCO[C@@H](CN(C)CC2CCCCC2)[C@H](C)CN([C@@H](C)CO)C(=O)c2cc(NC(=O)c3ccccc3)ccc2O1	0	?	0	8	3	10
COCCNC(=S)N(CCc1c(C)[nH]c2ccc(OC)cc12)Cc1ccco1	2	-17	0	13	1	8
CO[C@@H]1CN(C)C(=O)c2cc(NC(=O)c3ccccc3)ccc2OC[C@@H](C)N(C(C)=O)C[C@H]1C	-3	-17	0	2	-3	-1
CCCCC(=O)NNC(=O)c1c(O)c2ccccc2[nH]c1=O	16*	-2	0	6	nt	-7
C[C@H]1CN([C@@H](C)CO)C(=O)c2cc(NC(=O)Cc3cn(C)c4ccccc34)ccc2O[C@@H]1CN(C)Cc1ccc2c(c1)OCO2	-3	3	-8	-3	0	12
C/C(Cc1ccccc1)=N\NC(=O)c1ccc(F)cc1	0	-1	nt	15	0	0
CN(Cc1ccccc1)C(=O)c1ccc(NC(=O)Cc2cccc(NC(=O)C3CCN(C(=O)C4CCCCC4)CC3)c2)cc1	16*	-23	0	5	0	-3
